Test results reported in ChEMBL document CHEMBL1149756, “Synthesis and antiprotozoal activities of simplified analogs of naphthylisoquinoline alkaloids” (Eur J Med Chem, 2008).
Converted amounts (≈) assume the structure as drawn. The source made the active and inactive calls. No cut-off for these calls is given here.

Assays:
Leishmania donovani [1] = assay: Antileishmanial activity against Leishmania donovani infected in mouse peritoneal macrophages after 96 hrs; assay type: functional, organism-based
Method in brief: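 L. donovani amastigotes from axenic culture grown at pH 5.4, 1.2 × 10⁵ per well added to macrophages; free amastigotes removed after 4 h and medium replaced. Compound dilutions added next day, 96 h incubation. Slides methanol-fixed 10 min, stained with 10% Giemsa; infected and non-infected macrophages counted, infection rates versus controls. Means of at least two independent assays in duplicate.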

Trypanosoma cruzi = assay: Antitrypanosomal activity against Trypanosoma cruzi Tulahuen C2C4 trypomastigotes infected in rat L6 cells after 4 days
L6 = assay: Cytotoxicity against rat L6 cells after 4 days; assay type: cell-based; conditions: L6, 96 h
Method in brief: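 Non-infected L6 cells seeded at 2000 cells/well in RPMI 1640, 10% FBS, 2 mM L-glutamine, exposed to serial drug dilutions 4 d at 37 °C, 5% CO₂. […] after 2–4 h. IC50 from sigmoidal inhibition curve; means of at least two independent assays in duplicate.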

Leishmania donovani [2] = assay: Antileishmanial activity against Leishmania donovani amastigotes infected in mouse peritoneal macrophages after 96 hrs
[3] = Therapeutic index, ratio of IC50 for rat L6 cells to IC50 for Trypanosoma cruzi
[4] = Therapeutic index, ratio of IC50 for rat L6 cells to IC50 for Leishmania donovani; assay type: cell-based; conditions: read-out: Ratio IC50
Leishmania donovani [5] = assay: Antileishmanial activity against Leishmania donovani axenic amastigotes
[6] = Therapeutic index, ratio of IC50 for rat L6 cells to IC50 for Trypanosoma cruzi C2C4; assay type: cell-based; conditions: read-out: Ratio IC50

SMILES | IC50 (Leishmania donovani [1]) [µg/mL] | IC50 (Trypanosoma cruzi) [µg/mL] | IC50 (Leishmania donovani [2]) [µg/mL] | IC50 (L6) [µg/mL] | selectivity ratio [3] | selectivity ratio [4] | Activity (Leishmania donovani [5]) | selectivity ratio [6]
COc1cc(OC)c2c(c1I)CC(C)(C)NC2 | 0.463 (≈ 1.33 µM) | 37.7 (≈ 109 µM) | > 10 | 33.2 (≈ 95.6 µM) | – | – | – | –
COc1cc(OC)c2c(c1Br)CC(C)(C)NC2 | 0.628 (≈ 2.09 µM) | 40.7 (≈ 136 µM) | > 10 | > 90 | – | – | – | –
COc1cc(OC)c(-c2ccc(O)cc2)c2c1CNC(C)(C)C2 | > 5 | 45.2 (≈ 144 µM) | 12.8 (≈ 40.7 µM) | 28.2 (≈ 90 µM) | – | – | – | –
COc1cc2c(c(OC)c1)CNC(C)(C)C2 | 3.46 (≈ 15.6 µM) | > 90 | > 30 | > 90 | – | – | – | –
O=C(Cn1ccnc1[N+](=O)[O-])NCc1ccccc1 [BENZNIDAZOLE] | – | 0.25 (≈ 0.961 µM) | – | – | > 360 | – | – | –
COc1ccc(-c2ccc(O)cc2CO)c2c1CNC(C)(C)C2 | 3.55 (≈ 11.3 µM) | > 30 | > 30 | > 90 | – | – | – | –
COc1ccc(I)c2c1CNC(C)(C)C2 | 0.341 (≈ 1.08 µM) | 10 (≈ 31.5 µM) | – | 83.9 (≈ 265 µM) | – | – | inactive | –
COc1cccc2c1CNC(C)(C)C2 | > 5 | 33 (≈ 173 µM) | – | > 90 | – | – | inactive | –
COc1cc([C@@H]2c3cc4c(cc3[C@H](O)[C@H]3COC(=O)[C@H]23)OCO4)cc(OC)c1OC [PODOFILOX] | – | – | – | 0.006 (≈ 0.0145 µM) | – | – | – | –
COc1cc(OC)c2c(c1Br)CC(C)(C)N=C2C | 0.377 (≈ 1.21 µM) | 19.8 (≈ 63.4 µM) | 18.9 (≈ 60.5 µM) | 57.5 (≈ 184 µM) | – | 152 | – | –
CCN(CC)CCCC(C)Nc1ccnc2cc(Cl)ccc12 (centres undefined) [CHLOROQUINE] | 0.23 (≈ 0.719 µM) | – | – | – | – | 1090 | – | –

Further lines, with some results ahead:

IC50 (Leishmania donovani [1]) [µg/mL] | IC50 (Trypanosoma cruzi) [µg/mL] | IC50 (Leishmania donovani [2]) [µg/mL] | SMILES | IC50 (L6) [µg/mL] | selectivity ratio [3] | selectivity ratio [4] | Activity (Leishmania donovani [5]) | selectivity ratio [6]
3.87 (≈ 9.49 µM) | 5.2 (≈ 12.8 µM) | – | COc1ccc(I)c2c1CN(Cc1ccccc1)C(C)(C)C2 | 30 (≈ 73.7 µM) | 5.77 | 7.8 | inactive | –
1.4 (≈ 4.48 µM) | 20.1 (≈ 64.5 µM) | > 10 | COc1cc2c(c(OC)c1)CN(Cc1ccccc1)C(C)(C)C2 | > 90 | – | > 64.5 | – | –
4.67 (≈ 10.9 µM) | 44.8 (≈ 104 µM) | – | COc1cc(OS(=O)(=O)C(F)(F)F)cc2c1CN(Cc1ccccc1)C(C)(C)C2 | > 90 | – | > 19.2 | inactive | –
0.521 (≈ 1.75 µM) | 22.7 (≈ 76.3 µM) | 30 (≈ 101 µM) | COc1cc(O)cc2c1CN(Cc1ccccc1)C(C)(C)C2 | 79.6 (≈ 268 µM) | – | 153 | – | –
0.424 (≈ 1.09 µM) | 5.8 (≈ 14.9 µM) | 4.2 (≈ 10.8 µM) | COc1cc(OC)c2c(c1Br)CC(C)(C)N(Cc1ccccc1)C2 | 84.8 (≈ 217 µM) | 14.6 | 200 | – | 20.2
0.349 (≈ 0.96 µM) | 5.5 (≈ 15.1 µM) | 5.2 (≈ 14.3 µM) | COc1cc(OC)c(-c2ccc(O)c3ccccc23)c2c1CNC(C)(C)C2 | 8.4 (≈ 23.1 µM) | 1.53 | 24.1 | – | 1.62
1.02 (≈ 2.34 µM) | 3.7 (≈ 8.46 µM) | 2.4 (≈ 5.49 µM) | COc1cc(OC)c2c(c1I)CC(C)(C)N(Cc1ccccc1)C2 | 66 (≈ 151 µM) | 17.8 | 64.5 | – | 27.5
> 5 | 3.6 (≈ 10.6 µM) | > 30 | COc1ccc(-c2c(OC)cc(OC)c3c2CC(C)(C)N=C3C)cc1 | 43.4 (≈ 128 µM) | 12.1 | – | – | –
> 5 | 59.1 (≈ 270 µM) | 18.3 (≈ 83.5 µM) | COc1cc2c(c(OC)c1)C=NC(C)(C)C2 | > 90 | – | – | – | –
4.06 (≈ 17.4 µM) | 44.8 (≈ 192 µM) | 18.2 (≈ 78 µM) | COc1cc2c(c(OC)c1)C(C)=NC(C)(C)C2 | > 90 | – | > 22.2 | – | –
